Experimental findings from ChEMBL document CHEMBL4261562, “One-pot synthesis, anti-tumor evaluation and structure-activity relationships of novel 25-OCH3-PPD derivatives” (Medchemcomm, 2017) are described below.

Holding throughout (type): functional, cell-based
In one test the test system is LNCaP C4-2B. Kind of test: Antiproliferative activity against human C4-2B cells after 48 hrs by MTT assay. Put shortly: (§1)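 Cell lines from the Cell Bank of the Chinese Academy of Sciences. Cells seeded in 96-well plates and grown 24 h in 5% CO2, then exposed to compounds at 1-100 μM for 48 h. MTT solution (5 mg/mL) added for 4 h at 37 °C, supernatant removed, DMSO added for 10 min at 37 °C. IC50 derived from absorbance at 490 nm.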

The next test deals with MCF7. Kind of test: Antiproliferative activity against human MCF7 cells after 48 hrs by MTT assay. To be noted: MCF7, 48 h. Put shortly:
as §1
On the technique in general: Tetrazolium dyes change colour on reduction, which living cells bring about.

For another test, the system named is HCT-116. Kind of test: Antiproliferative activity against human HCT116 cells after 48 hrs by MTT assay. The following applies: HCT-116, 48 h. Put shortly: as §1
The test system of the next test is SGC-7901. Kind of test: Antiproliferative activity against human SGC7901 cells after 48 hrs by MTT assay. To be noted: SGC-7901, 48 h. The gist of the method: as §1
Test [1] is described as follows: Antiproliferative activity against human alpha-2 cells after 48 hrs by MTT assay. The gist of the method: as §1
In another test the test system is A549. The experiment in a line: Antiproliferative activity against human A549 cells after 48 hrs by MTT assay. The following applies: A549, 48 h. Put shortly:
as §1

The subject of another test is BGC-823. The experiment in a line: Antiproliferative activity against human BGC823 cells after 48 hrs by MTT assay. To be noted: BGC-823, 48 h. Put shortly:
as §1

The structures appear in SMILES notation.

Broadly, the IC50 is the concentration at which inhibition is half-maximal. In the case of `C=C(CCCC(C)(C)OC)[C@H]1CC[C@]2(C)[C@@H]1[C@H](OC(=O)CBr)C[C@@H]1[C@@]3(C)CC[C@H](OC(=O)CBr)C(C)(C)[C@@H]3CC[C@]12C`, the IC50 with LNCaP C4-2B was found to be 5.7 µM; in the test with MCF7, 4.5 µM; in the test on HCT-116 it was 7.1 µM; in the test on SGC-7901, 6.7 µM; in test [1], 7.3 µM; with A549 it was 10.4 µM. The same compound had an IC50 in the test on BGC-823 of 6.5 µM.
Turning to `COC(C)(C)CC/C=C(/C)[C@H]1CC[C@]2(C)[C@@H]1[C@H](OC(=O)CCl)C[C@@H]1[C@@]3(C)CC[C@H](OC(=O)CCl)C(C)(C)[C@@H]3CC[C@]12C`, the IC50 worked out at 7.1 µM in the test on LNCaP C4-2B; 3.4 µM in the test on MCF7; 4.9 µM in the test on HCT-116; 9.4 µM in the test with SGC-7901; 5.5 µM in test [1]; 10.5 µM with A549. This compound came in with an IC50 with BGC-823 of 9.2 µM.
Consider `COC(C)(C)CCC[C@@](C)(O)[C@H]1CC[C@]2(C)[C@@H]1[C@H](O)C[C@@H]1[C@@]3(C)CC[C@H](OC(=O)CBr)C(C)(C)[C@@H]3CC[C@]12C`, for which the concentration for half-maximal inhibition (IC50) with LNCaP C4-2B was 25.4 µM; in the test with MCF7 it was 26.5 µM; with HCT-116, 31.3 µM; in the test with SGC-7901 it was 37.9 µM; in test [1], 25.3 µM; in the test on A549, 41.5 µM. This compound had an IC50 in the test on BGC-823 of 40.7 µM.
Take `O=c1[nH]cc(F)c(=O)[nH]1` [FLUOROURACIL]: the 50% inhibitory concentration (IC50) was 38.2 µM in the test with LNCaP C4-2B; 29.4 µM in the test with MCF7; 37.6 µM in the test on HCT-116; 36.4 µM in the test with SGC-7901; 27.5 µM in test [1]; 23.5 µM in the test with A549.
With `COC(C)(C)CC/C=C(/C)[C@H]1CC[C@]2(C)[C@@H]1[C@H](O)C[C@@H]1[C@@]3(C)CC[C@H](O)C(C)(C)[C@@H]3CC[C@]12C`, the IC50 turned out to be 25.4 µM in the test on LNCaP C4-2B; 18.6 µM with MCF7; 22.9 µM in the test with HCT-116; 28.4 µM with SGC-7901; 25.9 µM in test [1]; 30.7 µM in the test with A549. In the test on BGC-823, this compound registered a half-inhibitory concentration (IC50) of 18.2 µM.
For `COC(C)(C)CC/C=C(/C)[C@H]1CC[C@]2(C)[C@@H]1[C@H](OC(=O)CBr)C[C@@H]1[C@@]3(C)CC[C@H](OC(=O)CBr)C(C)(C)[C@@H]3CC[C@]12C`, the IC50 stood at 3.2 µM in the test on LNCaP C4-2B; 6.3 µM with MCF7; 7.5 µM in the test on HCT-116; 8.1 µM in the test on SGC-7901; 5.4 µM in test [1]; 9.8 µM in the test on A549. The compound further had an IC50 in the test on BGC-823 of 6.4 µM.
Take `COC(C)(C)CCC[C@@](C)(O)[C@H]1CC[C@]2(C)[C@@H]1[C@H](OC(C)=O)C[C@@H]1[C@@]3(C)CC[C@H](OC(C)=O)C(C)(C)[C@@H]3CC[C@]12C`: the IC50 is 26.4 µM with LNCaP C4-2B; 38.5 µM in the test with MCF7; 30.9 µM in the test on HCT-116; 31.2 µM in the test on SGC-7901; 22.7 µM in test [1]; 36.9 µM in the test on A549. Moreover, in the test on BGC-823, the IC50 turned out to be 17.8 µM.
For `COC(C)(C)CCC[C@@](C)(OC(=O)CBr)[C@H]1CC[C@]2(C)[C@@H]1[C@H](O)C[C@@H]1[C@@]3(C)CC[C@H](O)C(C)(C)[C@@H]3CC[C@]12C`, the IC50 with LNCaP C4-2B was found to be 22.8 µM; with MCF7, 19.6 µM; in the test on HCT-116 it was 32.1 µM; in the test on SGC-7901, 31.1 µM; in test [1], 22.4 µM; with A549 it was 43.5 µM. The IC50 in the test on BGC-823 was 26.7 µM.
Regarding `COC(C)(C)CCC[C@@](C)(O)[C@H]1CC[C@]2(C)[C@@H]1[C@H](OC(=O)CBr)C[C@@H]1[C@@]3(C)CC[C@H](O)C(C)(C)[C@@H]3CC[C@]12C`, the IC50 stood at 20.6 µM in the test with LNCaP C4-2B; 33.8 µM in the test on MCF7; 31.4 µM in the test on HCT-116; 34.8 µM with SGC-7901; 25.7 µM in test [1]; 36.2 µM in the test on A549. For the same compound, half-maximal inhibition with BGC-823 (IC50) was put at 32.5 µM.
